According to ChEMBL document CHEMBL1156776, “Hybrid inhibitors of phosphatidylinositol 3-kinase (PI3K) and the mammalian target of rapamycin (mTOR): design, synthesis, and superior antitumor activity of novel wortmannin-rapamycin conjugates” (J Med Chem, 2010):
Converted amounts (≈) assume the structure as drawn. The source made the active and inactive calls. The calls are words filed in the database; no cut-off is given here.

What was measured:
[1] = Inhibition of PI3K
[2] = target: Serine/threonine-protein kinase mTOR (Homo sapiens) (UniProt P42345); assay: Inhibition of mTOR
[3] = Stability in mouse plasma assessed as compound remaining after 120 mins relative to basal level; assay type: ADME, cell-free; conditions: read-out: Stability
In short: (§1)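 Compound was incubated in heparinized plasma at 37 °C for 2 h. Samples taken at various time points were quenched with acetonitrile, dried under nitrogen and reconstituted in methanol/water 20:80. Intact compound was quantified by LC/MS.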

Plasma [4] = assay: Stability in mouse plasma in presence of esterase inhibitor sodium fluoride; assay type: ADME, cell-free
In short: (§2)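 Compound was incubated in nude mouse plasma or whole blood at 37 °C for 2 h, with heparin or sodium fluoride/EDTA as anticoagulant. Time-point samples were quenched with acetonitrile, dried, reconstituted and analysed by LC/MS for parent and hydrolysis products.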

U-87MG ATCC [5] = assay: Antitumor activity against human U87MG cells xenografted in nude mouse assessed as tumor growth inhibition at 3 mg/kg, iv once weekly; assay type: functional, organism-based; design: dose 3 mg/kg
In short: (§3)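 U87MG glioma xenografts in nude mice were staged and randomized (n = 10). Dosing was iv once weekly in D5W (days 0, 6 or days 0, 6, 13), with vehicle controls. Tumor volume was measured twice weekly.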

Plasma [6] = assay: Stability in rat plasma after 5 hrs; assay type: ADME, cell-free
Plasma [7] = assay: Stability in human plasma after 5 hrs; assay type: ADME, cell-free
Plasma [8] = assay: Stability in mouse plasma after 5 hrs; assay type: ADME, cell-free
[9] = Stability in rat plasma assessed as compound remaining after 5 mins relative to basal level; assay type: ADME, cell-free; conditions: read-out: Stability; in short: as §1
[10] = Stability in rat plasma assessed as compound remaining after 15 mins relative to basal level; assay type: ADME, cell-free; conditions: read-out: Stability; in short: as §1
[11] = Stability in rat plasma assessed as compound remaining after 30 mins relative to basal level; assay type: ADME, cell-free; conditions: read-out: Stability; in short: as §1
[12] = Stability in rat plasma assessed as compound remaining after 60 mins relative to basal level; assay type: ADME, cell-free; conditions: read-out: Stability; in short: as §1
[13] = Stability in rat plasma assessed as compound remaining after 90 mins relative to basal level; assay type: ADME, cell-free; conditions: read-out: Stability; in short: as §1
[14] = Stability in rat plasma assessed as compound remaining after 120 mins relative to basal level; assay type: ADME, cell-free; conditions: read-out: Stability; in short: as §1
[15] = Stability in mouse plasma assessed as compound remaining after 5 mins relative to basal level; assay type: ADME, cell-free; conditions: read-out: Stability; in short: as §1
[16] = Stability in mouse plasma assessed as compound remaining after 15 mins relative to basal level; assay type: ADME, cell-free; conditions: read-out: Stability; in short: as §1
[17] = Stability in mouse plasma assessed as compound remaining after 30 mins relative to basal level; assay type: ADME, cell-free; conditions: read-out: Stability; in short: as §1
[18] = Stability in mouse plasma assessed as compound remaining after 60 mins relative to basal level; assay type: ADME, cell-free; conditions: read-out: Stability; in short: as §1
[19] = Stability in mouse plasma assessed as compound remaining after 90 mins relative to basal level; assay type: ADME, cell-free; conditions: read-out: Stability; in short: as §1
[20] = Stability in nude mouse whole blood assessed as rapamycin formation; assay type: ADME, tissue-based; in short: as §2
[21] = Stability in nude mouse whole blood assessed as release of (4S,4aR,6aS,7S,9aR,E)-1-(((3-(dimethylamino)propyl)(methyl)amino)methylene)-7,11-dihydroxy-4-(methoxymethyl)-4a-methyl-2,10-dioxo-1,2,4,4a,5,6,6a,7,8,9,9a,10-dodecahydroindeno[4,5-h]isochromen-5-yl hydrogen carbonate; assay type: ADME, tissue-based; in short: as §2
[22] = Stability in nude mouse whole blood assessed as 8-((4S,4aR,6aS,7S,9aR,E)-5-(carboxyoxy)-1-(((3-(dimethylamino)propyl)(methyl)amino)methylene)-11-hydroxy-4-(methoxymethyl)-4a-methyl-2,10-dioxo-1,2,4,4a,5,6,6a,7,8,9,9a,10-dodecahydroindeno[4,5-h]isochromen-7-yloxy)-8-oxooctanoic acid formation; assay type: ADME, tissue-based; in short: as §2
[23] = Stability in nude mouse liver microsomes assessed as compound remaining after 30 mins; assay type: ADME, Microsome; conditions: read-out: Stability
In short: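 Female nude mouse liver microsomes were incubated with compound for 30 min at 37 °C, with NADPH dependence examined. Remaining parent and hydrolysis products were measured.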

[24] = Stability in human liver microsomes assessed as compound remaining after 30 mins; assay type: ADME, Microsome; conditions: read-out: Stability
In short: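 Compound (10 μM) was incubated with human liver microsomes (1 mg/mL) at 37 °C for 30 min, alongside buffer (pH 7.4) and boiled-microsome controls. NADPH dependence was examined. Reactions were quenched with 3 volumes of cold acetonitrile.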

[25] = Solubility in water; assay type: physicochemical
U-87MG ATCC [26] = assay: Antitumor activity against human U87MG cells xenografted in nude mouse assessed as tumor growth inhibition administered iv once weekly; assay type: functional; in short: as §3
U-87MG ATCC [27] = assay: Antitumor activity against human U87MG cells xenografted in nude mouse assessed as tumor growth inhibition at 5 mg/kg, iv once weekly; assay type: functional, organism-based; design: dose 5 mg/kg; in short: as §3
U-87MG ATCC [28] = assay: Antitumor activity against human U87MG cells xenografted in nude mouse assessed as inhibition of AKT S473 phosphorylation at 15 mg/kg, iv administered as single dose measured after 2 hrs; assay type: functional, organism-based; design: dose 15 mg/kg
In short: (§4)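 Nude mice bearing U87MG tumors got a single iv dose. Tumors were excised 2 h later and analysed by Western blot for phosphoproteins (AKT S473, T308) against vehicle-treated controls.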

U-87MG ATCC [29] = assay: Antitumor activity against human U87MG cells xenografted in nude mouse assessed as inhibition of AKT T308 phosphorylation at 15 mg/kg, iv administered as single dose measured after 2 hrs; assay type: functional, organism-based; design: dose 15 mg/kg; in short: as §4
U-87MG ATCC [30] = assay: Antitumor activity against human U87MG cells xenografted in nude mouse assessed as inhibition of S6K phosphorylation at 15 mg/kg, iv administered as single dose measured after 2 hrs; assay type: functional, organism-based; design: dose 15 mg/kg
HT-29 = assay: Antitumor activity against human HT-29 cells xenografted in nude mouse assessed as tumor growth inhibition at 15 mg/kg, iv once weekly; assay type: functional, organism-based; design: dose 15 mg/kg
In short: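 Nude mice bearing HT29 colon xenografts were randomized into groups (n = 10) and dosed iv once weekly. Agents were in 5% dextrose in water, or in 4% ethanol/5% polysorbate 80/5% PEG400 for the rapamycin-type agent. Tumor growth was monitored against vehicle.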

Homo sapiens [31] = species: Homo sapiens; assay: Stability in human plasma assessed as compound remaining after 5 mins relative to basal level
Homo sapiens [32] = species: Homo sapiens; assay: Stability in human plasma assessed as compound remaining after 15 mins relative to basal level
Homo sapiens [33] = species: Homo sapiens; assay: Stability in human plasma assessed as compound remaining after 30 mins relative to basal level
Homo sapiens [34] = species: Homo sapiens; assay: Stability in human plasma assessed as compound remaining after 60 mins relative to basal level
Homo sapiens [35] = species: Homo sapiens; assay: Stability in human plasma assessed as compound remaining after 90 mins relative to basal level
Homo sapiens [36] = species: Homo sapiens; assay: Stability in human plasma assessed as compound remaining after 120 mins relative to basal level
A498 = assay: Antitumor activity against human A498 cells xenografted in nude mouse assessed as tumor growth inhibition at 30 mg/kg, iv once weekly
[37] = Solubility at pH 7.4; assay type: physicochemical; conditions: buffer

COC[C@H]1OC(=O)/C(=C\N(C)CCCN(C)C)C2=C(O)C(=O)C3=C([C@H](OC(C)=O)C[C@]4(C)[C@@H](OC(=O)CCCCC(=O)O[C@@H]5CC[C@@H](C[C@@H](C)[C@@H]6CC(=O)[C@H](C)/C=C(\C)[C@@H](O)[C@@H](OC)C(=O)[C@H](C)C[C@H](C)/C=C/C=C/C=C(\C)[C@@H](OC)C[C@@H]7CC[C@@H](C)[C@@](O)(O7)C(=O)C(=O)N7CCCC[C@H]7C(=O)O6)C[C@H]5OC)CC[C@@H]34)[C@]21C
inhibition [1]: inactive
inhibition [2]: inactive
remaining at 2 h [3]: 4%
Stability (Plasma [4]): Stable
Activity (U-87MG ATCC [5]): Active

C=CCN(/C=C1\C(=O)O[C@H](COC)[C@@]2(C)C1=C(O)C(=O)C1=C2[C@H](OC(C)=O)C[C@]2(C)[C@@H](OC(=O)CCCCCCC(=O)O[C@H]3CC[C@H](C[C@@H](C)[C@@H]4CC(=O)[C@H](C)/C=C(\C)[C@@H](O)[C@@H](OC)C(=O)[C@H](C)C[C@H](C)/C=C/C=C/C=C(\C)[C@@H](OC)C[C@@H]5CC[C@@H](C)[C@@](O)(O5)C(=O)C(=O)N5CCCC[C@H]5C(=O)O4)CC3)CC[C@@H]12)CC=C
inhibition [1]: inactive
inhibition [2]: inactive
Stability (Plasma [6]): Stable
Stability (Plasma [7]): Stable
Stability (Plasma [8]): Stable

COC[C@H]1OC(=O)/C(=C\N(C)CCCN(C)C)C2=C(O)C(=O)C3=C([C@H](OC(C)=O)C[C@]4(C)[C@@H](OC(=O)CCCCCCC(=O)O[C@H]5CC[C@H](C[C@@H](C)[C@@H]6CC(=O)[C@H](C)/C=C(\C)[C@@H](O)[C@@H](OC)C(=O)[C@H](C)C[C@H](C)/C=C/C=C/C=C(\C)[C@@H](OC)C[C@@H]7CC[C@@H](C)[C@@](O)(O7)C(=O)C(=O)N7CCCC[C@H]7C(=O)O6)CC5)CC[C@@H]34)[C@]21C
inhibition [1]: inactive
inhibition [2]: inactive

COC[C@H]1OC(=O)/C(=C\N(C)CCCN(C)C)C2=C(O)C(=O)C3=C([C@H](OC(C)=O)C[C@]4(C)[C@@H](OC(=O)CCCCCCC(=O)O[C@@H]5CC[C@@H](C[C@@H](C)[C@@H]6CC(=O)[C@H](C)/C=C(\C)[C@@H](O)[C@@H](OC)C(=O)[C@H](C)C[C@H](C)/C=C/C=C/C=C(\C)[C@@H](OC)C[C@@H]7CC[C@@H](C)[C@@](O)(O7)C(=O)C(=O)N7CCCC[C@H]7C(=O)O6)C[C@H]5OC)CC[C@@H]34)[C@]21C
inhibition [1]: inactive
inhibition [2]: inactive
remaining at 5 min [9]: 91%
remaining at 0.25 h [10]: 80%
remaining at 0.5 h [11]: 71%
remaining at 1 h [12]: 64%
remaining at 1.5 h [13]: 53%
remaining at 2 h [14]: 46%
remaining at 5 min [15]: 53%
remaining at 0.25 h [16]: 39%
remaining at 0.5 h [17]: 18%
remaining at 1 h [18]: 13%
remaining at 1.5 h [19]: 10%
remaining at 2 h [3]: 8%
Stability (Plasma [4]): Stable
Stability [20]: Unstable
Stability [21]: Stable
Stability [22]: Unstable
remaining at 0.5 h [23]: ≥ 50%
remaining at 0.5 h [24]: ≥ 50%
Activity (U-87MG ATCC [5]): Active
solubility ([25]; buffer): Soluble
solubility ([25]; water, read-out: solubility): 0.46 mg/mL (≈ 288 µM)
Activity (U-87MG ATCC [26]): Dose-dependent effect
Activity (U-87MG ATCC [27]): Active
Activity (U-87MG ATCC [28]): Active
Activity (U-87MG ATCC [29]): Active
Activity (U-87MG ATCC [30]): Active
Activity (HT-29): Active
remaining at 5 min (Homo sapiens [31]): 86%
remaining at 0.25 h (Homo sapiens [32]): 93%
remaining at 0.5 h (Homo sapiens [33]): 91%
remaining at 1 h (Homo sapiens [34]): 83%
remaining at 1.5 h (Homo sapiens [35]): 82%
remaining at 2 h (Homo sapiens [36]): 83%
Activity (A498): Active

C=CCN(/C=C1\C(=O)O[C@H](COC)[C@@]2(C)C1=C(O)C(=O)C1=C2[C@H](OC(C)=O)C[C@]2(C)[C@@H](O)CC[C@@H]12)CC=C
solubility [37]: > 0.1 mg/mL
